Data as given in ChEMBL document CHEMBL4130346, “New quinoline-arylamidine hybrids: Synthesis, DNA/RNA binding and antitumor activity” (Eur J Med Chem, 2017).
Calls of active or inactive are those of the source. No cut-off for these calls is given here.

Assays:
[1] = Chemical stability in aqueous solution after several weeks; type: physicochemical; conditions: buffer
Summary of the method: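 Aqueous compound solutions were monitored for several weeks by UV-Vis absorbance at 220-900 nm. Linearity with concentration was checked up to 3.5 × 10^-5 mol dm-3, and spectra were recorded at 25–90 °C with reproducibility checked on cooling to 25 °C.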

[2] = Solubility of the compound in water; type: physicochemical
[3] = Binding affinity to polyA-polyU (unknown origin) assessed as hypochromic effect by UV-vis spectrophotometric method
Summary of the method: (§1)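 UV-Vis titration at room temperature in Na cacodylate buffer (I = 0.05 mol dm-3, pH 7.0). Portions of ct-DNA or polyA-polyU were added to a fixed compound concentration until saturation, with dilution correction. Polynucleotide was measured as phosphate. Ks and n were obtained by Scatchard analysis, together with the hypochromic change at the absorption maximum.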

[4] = tested on: Calf thymus DNA; assay: Binding affinity to calf thymus DNA assessed as change in melting temperature at 0.3 compound to ds-polynucleotide ratio by spectrophotometric method; type: nucleic-acid assay; conditions: Bos taurus
Summary of the method: (§2)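 Thermal melting of ct-DNA (sonicated, filtered) or polyA-polyU in Na cacodylate buffer, I = 0.05 mol dm-3, pH 7.0, at given r = [compound]/[polynucleotide]; polynucleotide as phosphate concentration. Tm from maximum of first derivative, checked by tangent method. ΔTm = Tm(complex) − Tm(free nucleic acid), average of at least two measurements, error ±0.5 °C.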

[5] = tested on: Raji; assay: Growth inhibition of human Raji cells after 72 hrs by MTT assay; type: functional
Summary of the method: (§3)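 Leukemia cells (1x10^5 cells/cm3) were exposed to compound for 72 h, then MTT (5 mg/cm3) was added for 4 h. Formazan was dissolved with 10% SDS in 0.01 mol dm-3 HCl and absorbance read at 595 nm. Percent growth was taken versus untreated control minus background. GI50 came from a variable-slope fit, as mean ± SD of three independent experiments in triplicate.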

[6] = Growth inhibition of MDCK1 cells after 72 hrs by MTT assay; set-up: species or system Canis lupus familiaris; conditions: dog
Summary of the method: (§4)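 Adherent cells (2x10^4 cells/cm3) attached overnight, then were exposed to compound for 72 h. Medium was replaced with 5 mg/cm3 MTT, formazan was dissolved in DMSO and absorbance read at 595 nm. Percent growth was taken relative to untreated control minus background. GI50 came from a variable-slope log-inhibitor fit, as mean ± SD of three independent experiments in triplicate.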

[7] = Induction of polyA-polyU (unknown origin) intercalation at 0.1, 0.3, 0.5, 0.7 compound to ds-polynucleotide ratio by CD-spectrophotometric method
Summary of the method: (§5)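 Induced CD spectra were recorded in 1 cm quartz cuvettes in Na cacodylate buffer (I = 0.05 mol dm-3, pH 7.0) with ct-DNA or polyA-polyU. Compound was added at r = [compound]/[polynucleotide] = 0.1, 0.3, 0.5 and 0.7. The CD signal was followed as a function of r.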

[8] = tested on: Calf thymus DNA; assay: Binding affinity to calf thymus DNA assessed as change in melting temperature at 0.1 compound to ds-polynucleotide ratio by spectrophotometric method; type: nucleic-acid assay; conditions: Bos taurus; summary of the method: as §2
[9] = tested on: Caco-2; assay: Growth inhibition of human Caco2 cells after 72 hrs by MTT assay; type: functional; conditions: Caco-2, 72 h; summary of the method: as §4
[10] = tested on: K562; assay: Growth inhibition of human K562 cells after 72 hrs by MTT assay; type: functional; conditions: K562, 72 h; summary of the method: as §3
[11] = tested on: Calf thymus DNA; assay: Binding affinity to calf thymus DNA assessed as change in melting temperature at 0.5 compound to ds-polynucleotide ratio by spectrophotometric method; type: nucleic-acid assay; conditions: Bos taurus; summary of the method: as §2
[12] = Binding affinity to polyA-polyU (unknown origin) assessed as change in melting temperature at 0.1 compound to ds-polynucleotide ratio by spectrophotometric method; summary of the method: as §2
[13] = tested on: Calf thymus DNA; assay: Binding affinity to calf thymus DNA by UV-vis spectrophotometric method; type: nucleic-acid assay; conditions: Bos taurus; summary of the method: as §1
[14] = tested on: HeLa; assay: Growth inhibition of human HeLa cells after 72 hrs by MTT assay; type: functional; summary of the method: as §4
[15] = Binding affinity to polyA-polyU (unknown origin) assessed as change in melting temperature at 0.3 compound to ds-polynucleotide ratio by spectrophotometric method; summary of the method: as §2
[16] = tested on: Calf thymus DNA; assay: Binding affinity to calf thymus DNA assessed as hypochromic effect by UV-vis spectrophotometric method; type: nucleic-acid assay; conditions: Bos taurus; summary of the method: as §1
[17] = Binding affinity to polyA-polyU (unknown origin) assessed as change in melting temperature at 0.5 compound to ds-polynucleotide ratio by spectrophotometric method; summary of the method: as §2
[18] = tested on: Calf thymus DNA; assay: Binding affinity to calf thymus DNA minor groove at 0.1, 0.3, 0.5, 0.7 compound to ds-polynucleotide ratio by CD-spectrophotometric method; type: nucleic-acid assay; conditions: Bos taurus; summary of the method: as §5
[19] = Binding affinity to polyA-polyU (unknown origin) by UV-vis spectrophotometric method; summary of the method: as §1
[20] = tested on: Calf thymus DNA; assay: Disruption of calf thymus DNA helix at 0.1, 0.3, 0.5, 0.7 compound to ds-polynucleotide ratio by CD-spectrophotometric method; type: nucleic-acid assay; conditions: Bos taurus; summary of the method: as §5

Row | Compound | Stability [1] | solubility [2] [µM] | Activity [3] | ΔTm [4] [°C] | GI50 [5] [µM] | GI50 at 72 h [6] [µM] | Activity [7] | ΔTm [8] [°C] | GI50 [9] [µM] | GI50 [10] [µM] | ΔTm [11] [°C] | ΔTm [12] [°C] | log Ks [13] | GI50 [14] [µM] | ΔTm [15] [°C] | Activity [16] [%] | ΔTm [17] [°C] | Activity [18] | log Ks [19] | Activity [20]
1 | Cl.Cl.N=C(NC1CCCC1)c1ccc2nc(-c3ccc(Oc4ccnc5cc(Cl)ccc45)cc3)[nH]c2c1 | Stable | 1000 | 22.8% | 2.91 | 41.5 | 55.5 | Active | 1.41 | 47.4 | 54.6 | 3.07 | 0.18 | 6.23 | 61.9 | 4.06 | 36.7 | 6.82 | Active | 6.31 | –
2 | Cl.Cl.Clc1ccc2c(Oc3ccc(C4=NCCN4)cc3)ccnc2c1 | Stable | 1000 | – | 2.67 | 40.8 | 56.6 | – | 2.65 | 64 | 48.7 | 2.73 | 1.18 | – | 57.7 | 2.18 | – | 1.49 | – | – | –
3 | CC(C)NC(=N)c1ccc(OCCNc2ccnc3cc(Cl)ccc23)cc1.Cl.Cl.Cl | Stable | 1000 | – | – | > 100 | > 100 | – | – | > 100 | > 100 | – | – | – | > 100 | – | – | – | – | – | –
4 | Cl.Cl.Cl.N=C(N)c1ccc2nc(-c3ccc(OCCNc4ccnc5cc(Cl)ccc45)cc3)[nH]c2c1 | Stable | 1000 | inactive | 8.4 | 29.3 | 71.6 | – | 4.84 | > 100 | 34.7 | 8.4 | – | 6.72 | > 100 | – | 17.7 | – | Active | inactive | Active
5 | CC(C)NC(=N)c1ccc(Oc2ccnc3cc(Cl)ccc23)cc1.Cl.Cl.Cl | Stable | 1000 | – | 2.28 | 51.8 | 57.7 | – | 2.01 | 47.7 | 82.9 | 2.28 | 0.36 | – | 56.6 | -0.36 | – | – | – | – | –
6 | Cl.Cl.Clc1ccc2c(Oc3ccc(-c4nc5ccc(C6=NCCCN6)cc5[nH]4)cc3)ccnc2c1 | Stable | 1000 | 15.5% | 3.31 | 50.5 | 67.1 | Active | 3.3 | 34.5 | 21.6 | 3.89 | 2.84 | 6.96 | 64.4 | 1.98 | 25.5 | 1.82 | Active | 7.29 | –
7 | CC(C)NC(=N)c1ccc2nc(-c3ccc(OCCNc4ccnc5cc(Cl)ccc45)cc3)[nH]c2c1.Cl.Cl.Cl | Stable | 1000 | inactive | 9.05 | 19.6 | > 100 | – | 5.83 | > 100 | 17.2 | 9.83 | – | 6.63 | > 100 | – | 23.7 | – | Active | inactive | Active
8 | Cl.Cl.Clc1ccc2c(Oc3ccc(-c4nc5ccc(C6=NCCN6)cc5[nH]4)cc3)ccnc2c1 | Stable | 1000 | 69.7% | 3.2 | 40.6 | 77.1 | Active | 1.6 | 36.8 | 27.6 | 4.08 | -0.16 | 5.76 | > 100 | 0.78 | 68.5 | 1.12 | Active | – | –
9 | Cl.Cl.Cl.Clc1ccc2c(NCCOc3ccc(-c4nc5ccc(C6=NCCCN6)cc5[nH]4)cc3)ccnc2c1 | Stable | 1000 | inactive | 9.76 | 19 | 100 | – | 6.33 | > 100 | 13.3 | 10.8 | – | 6.52 | > 100 | – | 31 | – | Active | inactive | Active
10 | Cl.Cl.Cl.N=C(N)c1ccc2nc(-c3ccc(Oc4ccnc5cc(Cl)ccc45)cc3)[nH]c2c1 | Stable | 1000 | 6.9% | 2.84 | 111 | > 100 | Active | 2.07 | 82.9 | > 100 | 2.9 | 2.98 | 6.83 | > 100 | 0.72 | 79.8 | 0.21 | Active | 6.43 | –
11 | Cl.Cl.Clc1ccc2c(Oc3ccc(C4=NCCCN4)cc3)ccnc2c1 | Stable | 1000 | – | 1.86 | 50.8 | 37.5 | – | 2.08 | 53.3 | 62 | 1.96 | 1.62 | – | 57 | 1.22 | – | 1.32 | – | – | –
12 | CC(C)CNC(=N)c1ccc(OCCNc2ccnc3cc(Cl)ccc23)cc1.Cl.Cl.Cl | Stable | 1000 | – | – | 86.2 | > 100 | – | – | 92.6 | 77.3 | – | – | – | > 100 | – | – | – | – | – | –
13 | Cl.Cl.Clc1ccc2c(NCCOc3ccc(C4=NCCCN4)cc3)ccnc2c1 | Stable | 1000 | – | – | > 100 | > 100 | – | – | > 100 | > 100 | – | – | – | > 100 | – | – | – | – | – | –
14 | Cl.Cl.Clc1ccc2c(NCCOc3ccc(C4=NCCN4)cc3)ccnc2c1 | Stable | 1000 | – | – | 51.5 | 78.4 | – | – | 50.7 | 51.9 | – | – | – | 60.8 | – | – | – | – | – | –
15 | Cl.Cl.N=C(NC1CCCC1)c1ccc(OCCNc2ccnc3cc(Cl)ccc23)cc1 | Stable | 1000 | – | – | 96.9 | > 100 | – | – | 84.5 | 76.9 | – | – | – | > 100 | – | – | – | – | – | –
16 | Cl.Cl.Cl.N=C(N)c1ccc(OCCNc2ccnc3cc(Cl)ccc23)cc1 | Stable | 1000 | – | – | 58.9 | 74.4 | – | – | 68.6 | 49.5 | – | – | – | 74 | – | – | – | – | – | –
17 | Cl.Cl.N=C(N)c1ccc(Oc2ccnc3cc(Cl)ccc23)cc1 | Stable | 1000 | – | 2.17 | 53 | 52.8 | – | 1.76 | 57.6 | 62.5 | 2.07 | 0 | – | 59.1 | -0.16 | – | -0.26 | – | – | –
